Results from ChEMBL document CHEMBL5352413, “Discovery of small-molecules targeting the CCL20/CCR6 axis as first-in-class inhibitors for inflammatory bowel diseases” (Eur J Med Chem, 2022).
The source made the active and inactive calls. No cut-off for these calls is given here.

Assays:
[1] = test system: CD4+ve Th; test: Cytotoxicity against human CD4+ve Th cells upto 100 uM incubated for 3 hrs by annexin/PI staining based flow cytometry; format: toxicity, cell-based
Summary of the method: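 Memory CD4+ T cells from healthy-donor PBMC (Ficoll, magnetic isolation, >95% purity), 20×10^4 cells exposed to compound at 5–500 μM for 3 h at 37 °C, 5% CO2; viability by annexin/propidium iodide flow cytometry.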

[2] = target: C-C chemokine receptor type 5 (Homo sapiens) (UniProt P51681); test: Antagonist activity at CCR5 (unknown origin) transfected in HEK293T cells assessed as CCL5-induced beta-arrestin-1 recruitment at 0.030 to 300 uM measured for 20 mins by NanoBiT assay; format: functional, cell-based; conditions: filed as antagonist, dose 0.03-300 µM
Summary of the method: (§1)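 NanoBiT complementation in co-transfected HEK293T cells (SmBiT-tagged CCR6 or CCR5, LgBiT-tagged β-arrestin-1 or miniGi), coelenterazine h 15 min at 37 °C. After compound exposure (30 nM–300 μM), cells were stimulated with CCL20 10 nM (CCR6) or CCL5 5 nM (CCR5) and inhibition of chemokine-induced recruitment was monitored by luminescence.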

[3] = target: T1, C-C chemokine receptor type 6 (Homo sapiens) (UniProt P51684); test: Agonist activity at CCR6 (unknown origin) transfected in HEK293T cells assessed as mini-Gi recruitment at 0.030 to 300 uM measured for 20 mins by NanoBiT assay; format: functional, cell-based; conditions: dose 0.03-300 µM
T1 sequence (whole entry): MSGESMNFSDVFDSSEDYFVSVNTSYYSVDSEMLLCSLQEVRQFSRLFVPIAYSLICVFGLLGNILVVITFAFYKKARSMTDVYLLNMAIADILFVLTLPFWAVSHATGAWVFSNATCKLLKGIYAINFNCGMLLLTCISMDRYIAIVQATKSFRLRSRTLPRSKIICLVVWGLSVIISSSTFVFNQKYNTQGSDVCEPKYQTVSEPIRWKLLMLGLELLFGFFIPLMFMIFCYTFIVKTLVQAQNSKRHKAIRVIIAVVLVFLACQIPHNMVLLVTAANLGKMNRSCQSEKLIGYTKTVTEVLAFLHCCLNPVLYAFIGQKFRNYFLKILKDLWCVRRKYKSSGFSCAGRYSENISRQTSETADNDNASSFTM
Summary of the method: (§2)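 HEK293T cells (DMEM, 10% FBS) co-transfected with SmBiT C-tagged CCR6 or CCR5 and LgBiT N-tagged human β-arrestin-1 or miniGi; harvested 24 h later, loaded with coelenterazine h 15 min at 37 °C, 10^5 cells/well. Luminescence from recruitment induced by compound (30 nM–300 μM) read for 20 min; CCL20 (30 pM–300 nM) positive control.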

[4] = test system: Mus musculus; test: Anti-colitis activity against TNBS-induced colitis Swiss mouse model assessed as decrease in disease activity index at 1 mg/kg, sc bid for 3 days; format: functional, organism-based; conditions: time 3.0 day
Summary of the method: (§3)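 Female CD1 Swiss mice (7–12 weeks) skin-sensitized, then after 20 h fast given 5 mg TNBS in 50% ethanol intrarectally 6 days later. Compound 1 mg/kg or vehicle (1% DMSO in saline, 10 mL/kg) s.c. twice daily, 8 h apart, days 1–4; euthanized day 4. DAI from daily weight, stool, bleeding by blinded observers; macroscopic score; colon/lung MPO.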

[5] = test system: Mus musculus; test: Anti-inflammatory activity against zymosan-induced peritonitis mouse model assessed as decrease in MPO activity in peritoneal lavage at 1 mg/kg, sc administrated 1 hr prior to zymosan administration and measured after 4 hrs by absorbance based assay; format: functional, organism-based; conditions: time 5.0 hrs
Summary of the method: (§4)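 Mice fasted 2 h, then zymosan A 5 mg/mL in PBS (0.2 mL) i.p. Compound 1 mg/kg s.c. (vehicle 1% DMSO in saline, 10 mL/kg) 1 h before zymosan, or also 2 h after. Lavage at 4 h with 3 mL PBS, EDTA, heparin; centrifuged; supernatant protein by BCA (mg/mL); pellet MPO (mU/mL) or flow cytometry.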

[6] = test system: Mus musculus; test: Anti-inflammatory activity against zymosan-induced peritonitis mouse model assessed as decrease in MPO activity in peritoneal lavage at 1 mg/kg, sc administrated 1 hr before and 2 hrs after zymosan administration and measured after 2 hrs by absorbance based assay; format: functional, organism-based; conditions: time 5.0 hrs; summary of the method: as §4
[7] = test system: Mus musculus; test: Anti-inflammatory activity against zymosan-induced peritonitis mouse model assessed as decrease in total proteins in peritoneal lavage at 1 mg/kg, sc administrated 1 hr prior to zymosan administration and measured after 4 hrs by BCA assay; format: functional, organism-based; conditions: time 5.0 hrs; summary of the method: as §4
[8] = target: C-C chemokine receptor type 5 (Homo sapiens) (UniProt P51681); test: Agonist activity at CCR5 (unknown origin) transfected in HEK293T cells assessed as beta-arrestin-1 recruitment at 0.030 to 300 uM measured for 20 mins by NanoBiT assay; format: functional, cell-based; conditions: dose 0.03-300 µM; summary of the method: as §2
[9] = target: T1, C-C chemokine receptor type 6 (Homo sapiens); test: Agonist activity at CCR6 (unknown origin) transfected in HEK293T cells assessed as beta-arrestin-1 recruitment at 0.030 to 300 uM measured for 20 mins by NanoBiT assay; format: functional, cell-based; conditions: dose 0.03-300 µM; summary of the method: as §2
[10] = target: T1, C-C chemokine receptor type 6 (Homo sapiens); test: Antagonist activity at CCR6 (unknown origin) transfected in HEK293T cells assessed as CCL20-induced beta-arrestin-1 recruitment at 0.030 to 300 uM measured for 20 mins by NanoBiT assay; format: functional, cell-based; conditions: filed as antagonist, dose 0.03-300 µM; summary of the method: as §1
[11] = test system: Mus musculus; test: Anti-inflammatory activity against zymosan-induced peritonitis mouse model assessed as decrease in neutrophil recruitment in peritoneal lavage at 1 mg/kg, sc administrated 1 hr prior to zymosan administration and measured after 4 hrs by PI staining based flow cytometry; format: functional, organism-based; conditions: time 5.0 hrs; summary of the method: as §4
[12] = target: T1, C-C chemokine receptor type 6 (Homo sapiens); test: Antagonist activity at CCR6 (unknown origin) transfected in HEK293T cells assessed as CCL20-induced mini-Gi recruitment at 0.030 to 300 uM measured for 20 mins by NanoBiT assay; format: functional, cell-based; conditions: filed as antagonist, dose 0.03-300 µM; summary of the method: as §1
[13] = test system: Mus musculus; test: Anti-colitis activity against TNBS-induced colitis Swiss mouse model assessed as decrease in neutrophil infiltration by measuring MPO activity in colon at 1 mg/kg, sc bid for 3 days by absorbance based assay; format: functional, organism-based; conditions: time 3.0 day; summary of the method: as §3
[14] = test system: CD4+ve Th; test: Inhibition of cell migration of CCL20-induced human CD4+ve Th cells expressing CCR6 at 50 uM incubated for 3 hrs by FACS analysis; format: functional, cell-based
Summary of the method: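 Memory CD4+ T cells (20×10^4) in upper chamber of 5.0 μm transwell in IMDM with 0.5% BSA, preincubated with compound (0.5–50 μM) 15 min at 4 °C; 500 ng/ml CCL20 in lower chamber. After 3 h at 37 °C, migrated cells counted with counting beads by flow cytometry; migration index = CCL20-driven / medium-only migration; duplicate or triplicate.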

[15] = test system: Mus musculus; test: Anti-colitis activity against TNBS-induced colitis Swiss mouse model assessed as decrease in macroscopic injury at 1 mg/kg, sc bid for 3 days; format: functional, organism-based; conditions: time 3.0 day; summary of the method: as §3
[16] = test system: Mus musculus; test: Anti-colitis activity against TNBS-induced colitis Swiss mouse model assessed as decrease in neutrophil infiltration by measuring MPO activity in lung at 1 mg/kg, sc bid for 3 days by absorbance based assay; format: functional, organism-based; conditions: time 3.0 day; summary of the method: as §3
[17] = test system: Mus musculus; test: Anti-inflammatory activity against zymosan-induced peritonitis mouse model assessed as decrease in total proteins in peritoneal lavage at 1 mg/kg, sc administrated 1 hr before and 2 hrs after zymosan administration and measured after 2 hrs by BCA assay; format: functional, organism-based; conditions: time 5.0 hrs; summary of the method: as §4

Sequence of C-C chemokine receptor type 5 (Homo sapiens) (P51681 whole entry, looked up): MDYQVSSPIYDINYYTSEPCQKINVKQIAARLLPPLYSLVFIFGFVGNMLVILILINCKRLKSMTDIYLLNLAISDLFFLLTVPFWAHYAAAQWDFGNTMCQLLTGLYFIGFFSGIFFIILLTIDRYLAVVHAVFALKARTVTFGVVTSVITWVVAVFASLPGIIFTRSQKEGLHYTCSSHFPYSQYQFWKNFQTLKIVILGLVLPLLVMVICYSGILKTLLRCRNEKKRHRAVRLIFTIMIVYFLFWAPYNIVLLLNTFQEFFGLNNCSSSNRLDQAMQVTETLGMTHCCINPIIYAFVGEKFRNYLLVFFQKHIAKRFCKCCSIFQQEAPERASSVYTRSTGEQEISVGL

Row | Compound | Activity [1] | Activity [2] | Activity [3] | Activity [4] | Activity [5] | Activity [6] | Activity [7] | Activity [8] | Activity [9] | Activity [10] | Activity [11] | Activity [12] | Activity [13] | inhibition [14] | Activity [15] | Activity [16] | Activity [17]
1 | C/C(=N\Nc1ccc2ccccc2n1)c1cccc(C(F)(F)F)c1 | Non-Toxic |  |  |  |  |  |  |  |  |  |  |  |  |  |  |  | 
2 | Cc1c(C(=O)Nc2ccc(C(F)(F)F)cc2)oc2ccccc12 | Non-Toxic | Active | inactive | Active | inactive | Active | inactive | inactive | inactive | Active | inactive | Active | Active | Active | Active | Active | Active
3 | Cc1c(C(=O)Nc2cccc(F)c2)oc2ccccc12 | Non-Toxic |  |  |  |  |  |  |  |  |  |  |  |  |  |  |  | 
